The results in this text go back to the EternaBench riboswitch data.

The data set deals with MS2 coat protein. As to the kind of experiment: apparent Kd, MS2 coat protein; higher = weaker binding; RNA-MaP array; FMN 200 µM where present. In outline:
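Each design was made on Illumina sequencing-chip clusters by stalled E. coli RNA polymerase and titrated with SNAP-549-labelled MS2 coat protein from 0.7 or 1.5 nM, doubling to 3 µM, in the absence and then the presence of constant ligand. The buffer was 100 mM Tris-HCl pH 7.5, 80 mM KCl, 4 mM MgCl2, BSA, DTT, yeast tRNA and Tween-20. The apparent Kd is the median of filtered per-cluster fits of binding curves, with green signal normalised to red-channel RNA signal and control-cluster median Fmax.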

The mark [1] stands for this setting: designed as: OFF switch for flavin mononucleotide, no ligand.
The mark [2] stands for this setting: ligand present: flavin mononucleotide, designed as: OFF switch for flavin mononucleotide.
The mark [3] stands for this setting: designed as: ON switch for flavin mononucleotide, no ligand.
Where [4] appears, read: ligand present: flavin mononucleotide, designed as: ON switch for flavin mononucleotide.

What is called apparent Kd is the concentration giving half-maximal binding under the conditions of the assay. Consider “UUUUAACAUGAGGAUCACCCAUGUGAGGAUAUCGUUAUUUAUAUUAAUAUUAAUAAAACGAGAAGGCACAUUUU”, for which the “apparent Kd” value under setting [1] stood at 112 nM and the “apparent Kd” value under setting [2] turned out to be 141 nM.

In the case of “UCGCUGCGAGGAUAUACGUGCGCGCGCUCGCGUGCGCGCGUACAUGAGGAUCACCCAUGUAGAAGGCGCGCUGC”, the “apparent Kd” value reads like this: under setting [1], 17.1 nM; under setting [2], 18.3 nM.

Consider “GUGCGGUCAGGAUAUGCAUGGCGGGACUUGCGUCGUGGCGUGGAGAAGGGACAUGAGGAUCACCCAUGUGGAGC”, for which the “apparent Kd” value is, setting by setting: under setting [1], 51.4 nM; under setting [2], 54.2 nM.

“CCGUAAGAGCGGACAUGAGGAUCACCCAUGUAAGAGUCAUCCAGAAGGUCAGCGCUAAAUGGAAUGAAGGAUAUGGAGUGGGUC”: the “apparent Kd” value came to 668 nM under setting [3] and 357 nM under setting [4].

For the sequence “GACAGCGACACAGGAUAUGUCAAUUUUACAUGAGGAUCACCCAUGUCCGAAGCAGAAGGGUGAUCGCGCGCAAACUAAGCCAUG”, the “apparent Kd” value under setting [3] came out at 80.5 nM and the “apparent Kd” value under setting [4] is 70.5 nM.

Consider “GAGCGAAAGCUCAAUGUCGAUAGCAGAAGGACACAUGAUAACAUGAAAACAUGAGGAUCACCCAUGUAGGAUAUGCUAUCGACU”, for which the “apparent Kd” value is, setting by setting: under setting [1], 8.57 nM; under setting [2], 13.9 nM.

Turning to “GGAUGACAAAGUCAUCCUUAACGAACAUGAGGAUCACCCAUGUAGGAUAUGCUACUGAAACAGUAGCAGAAGGACAUGUGUCUU”, the “apparent Kd” value is, setting by setting: under setting [1], 29.7 nM; under setting [2], 130 nM.

Consider “AUACUCAUGUAAGGAUAUGCAGCCGUUUCGGCUGCAGAAGGUACUAAAAUACAUGAGGAUCACCCAUGUCUCUCGCAUUGCGAG”, for which the “apparent Kd” value reads like this: under setting [3], 753 nM; under setting [4], 117 nM.

As for “AUAUUAUUGAUCCAUUUUUUCAACAUGAGGAUCACCCAUGUGCAGGAUAUCGUGUGUUUUAUAAACGAGAAGGGCAAAUUCAUU”, the “apparent Kd” value by setting is: under setting [1], 82.6 nM; under setting [2], 218 nM.

As for “ACAUGAUAUGUAGGAUAUCACAUUAAUUGAUUAAUAAUUGAAUAUAGGAUUUGAGAAGGACAUUUACAUGAGGAUCACCCAUGU”, the “apparent Kd” value is, setting by setting: under setting [1], 17.6 nM; under setting [2], 13.1 nM.

Consider “GGGCCGCUACGCCGGCUCCACGCACAGGAUAUGCAGUUACAUGAGGAUCACCCAUGUGGCCAUGUGCAGAAGGGUGGUUCGCGA”, for which the “apparent Kd” value came out at 85.3 nM under setting [3] and 28.6 nM under setting [4].

In the case of “UAACAAAUUGUCAGGAUAUCAUUCCCGGCCCAGAGUGAGAAGGGACAUGAGGAUCACCCAUGUAUGAUUCUCAC”, the “apparent Kd” value is 16.1 nM under setting [1] and 15.3 nM under setting [2].

As to “GGAUAGGACAGAGGAUAUACGUGCUAGAGAUACAAGCAAAAUUUCCUCACAUGAGGAUCACCCAUGUAGAAGGCUGUCCUAUCG”, the “apparent Kd” value reads like this: under setting [1], 43.7 nM; under setting [2], 432 nM.

With “CCUAAAAGGAAGGAUAUGCUAGACGAAAGUCUAGCAGAAGGUCCUACAUGAGGAUCACCCAUGUGUCCUAUAGG”, the “apparent Kd” value runs as follows: under setting [1], 48.5 nM; under setting [2], 59.4 nM.

With “AUGCUGUCAGGAUAUCGUUAAUUUAGUUGUUUGUAUUAGUUCGAGAAGGGACAUGAGGAUCACCCAUGUAUGUA”, the “apparent Kd” value by setting is: under setting [1], 30.6 nM; under setting [2], 54.8 nM.

With “GUGUACAGAGGAUAUGCUUGAAUCUAGCGAAGCUAGGUUCGACAUGAGGAUCACCCAUGUAGAAGGCUGUACAC”, the “apparent Kd” value reads like this: under setting [1], 13.6 nM; under setting [2], 12.7 nM.

With “GUCUUAUUACAGAAGGUGUUUUACAUGAGGAUCACCCAUGUUUUAUUGUUUAAAUUUGAUAUUUACAAGGAUAUGUACUAAUCU”, the “apparent Kd” value runs as follows: under setting [3], 25.1 nM; under setting [4], 21 nM.

Turning to “GGUGCGUUUGUGAGGAUAUGCUGGUCCUUGGAUCAGCAGAAGGCACAUGAGGAUCACCCAUGUGGUGUCCCUCC”, the “apparent Kd” value runs as follows: under setting [1], 168 nM; under setting [2], 291 nM.

On to “UUUAAGUCAGGAUAUCGUUAAUUUAAUAAAUUAUUUUAAUUCGAGAAGGGACAUGAGGAUCACCCAUGUAAUUU”, for which the “apparent Kd” value is, setting by setting: under setting [1], 33.2 nM; under setting [2], 48.6 nM.

Regarding “AAAAAACAUGAGGAUCACCCAUGUCUUUUGACAUGAGGAUAUGUACAGACUUCGGUCUGUACAGAAGGCAUGUAAA”, the “apparent Kd” value was 511 nM under setting [3] and 34.7 nM under setting [4].

Turning to “UGUCCUUGAGGCUCGGACGUGUCGCCAGAAGGCAAUUUCUGACAUGAGGAUCACCCAUGUCCAAUUGAGGAUAUGGCUGCGUUG”, the “apparent Kd” value runs as follows: under setting [3], 17.3 nM; under setting [4], 5.56 nM.

Take “CUGUUCGGUGUAGGAUAUGCAUAUUCCCAUUAUGCAGAAGGACAUGAGGAUCACCCAUGUAUGUUAUUAUCAUGUGUUACAUGC”: the “apparent Kd” value under setting [1] turned out to be 38.2 nM and the “apparent Kd” value under setting [2] is 90.2 nM.

For the sequence “CUUGUGUUAGGAUAUGCGCCCUGCAAAAGCAGAGCCAGAGAGCAGAAGGAACAUGAGGAUCACCCAUGUGUGAC”, the “apparent Kd” value turned out to be 67.5 nM under setting [1] and 61.3 nM under setting [2].

Consider “CUGAAGUCAGGAUAUCGUUAAUUUAGUUGUUUGUAUUAGUUCGAGAAGGGACAUGAGGAUCACCCAUGUAAGUC”, for which the “apparent Kd” value worked out at 33.9 nM under setting [1] and 45.9 nM under setting [2].

On to “CUUCAGUGAGGAUAUACAUAACGGGACGUUAAUAUCGUUAGGUAGAAGGCACAUGAGGAUCACCCAUGUUUAAA”, for which the “apparent Kd” value was found to be 92 nM under setting [1] and 66 nM under setting [2].

“GGACCGCGUAGAAUUAGCGGCCGGCAGGAUAUGACAUGAGGAUCACCCAUGUGAACUCCAUUGGGUCAGAAGGGCCACGACACA”: the “apparent Kd” value under setting [1] turned out to be 20.6 nM and the “apparent Kd” value under setting [2] was 96.4 nM.

Take “GGACGUCACAUGAACAUGAGGAUCACCCAUGUAACUAGACAUGAGGAUAUGGUUCCUAAUUGGAACCAGAAGGCAUGGACGUCC”: the “apparent Kd” value was 224 nM under setting [3] and 33 nM under setting [4].

As for “GUGACGAUGUAAGGAUAUGCUGAGGAAUACUCAGCAGAAGGUACAUGAGGAUCACCCAUGUAAAUAAUAAGAAAUAAACGUCAC”, the “apparent Kd” value reads like this: under setting [1], 16 nM; under setting [2], 24.9 nM.

Regarding “GGAGCAACAUGAGGAUCACCCAUGUAGGAUAUCGCUAUUGUAAUCAUGAAACAUGAUUACAAUAGCGAGAAGGACAUAUGCUGG”, the “apparent Kd” value under setting [1] amounted to 24.9 nM and the “apparent Kd” value under setting [2] amounted to 27.3 nM.

In the case of “AGGUAAGACUUAAUUGUGCUGGUGAGAAGGCAAAUGGUUGUGAUUAACAUGAGGAUCACCCAUGUUGAGGAUAUCAUCGGUAUC”, under setting [2], the “apparent Kd” value was found to be 62.9 nM.

In the case of “UGCCUUGAGUAGAAGGGCUGUGCUGUGGCACUGAGUCCUCUCGACAUGAGGAUCACCCAUGUAGAGCAGGAUAUACUCGGAUAA”, the “apparent Kd” value reads like this: under setting [1], 5.78 nM; under setting [2], 7.3 nM.

For “UCUUAAUUGAUCCUAUUUACCAACAUGAGGAUCACCCAUGUGCAGGAUAUGCUAAAGAUAGAUAAGCAGAAGGGCAUUUACCGC”, the “apparent Kd” value is, setting by setting: under setting [1], 213 nM; under setting [2], 484 nM.

Turning to “GUCUUGUCAGGAUAUCUUACAUAACAAUCGUAGUUACAAUUGGAGAAGGGACAUGAGGAUCACCCAUGUUAGCC”, the “apparent Kd” value runs as follows: under setting [1], 18.7 nM; under setting [2], 21 nM.

“CGAUAACAUAGUUAUCCGUAGCGAACAUGAGGAUCACCCAUGUAGGAUAUGUUACUAAACUAGUAACAGAAGGACAUGAGUAUU”: the “apparent Kd” value stood at 154 nM under setting [1] and 407 nM under setting [2].

As for “GGUUGACAUAGUCAUCCUUAACGAACAUGAGGAUCACCCAUGUAGGAUAUGCUACUCAAAGAGUAGCAGAAGGGCGUGUGUCUU”, the “apparent Kd” value under setting [1] turned out to be 28.3 nM and the “apparent Kd” value under setting [2] came to 36.1 nM.

On to “GUAGCAUACCAAGGAUAUUCAGGGCUUGGAUAGACAUGAGGAUCACCCAUGUGGCGAAAGUCAAGGGAGAAGGUGGUAUGCUAC”, for which the “apparent Kd” value is 17.6 nM under setting [3] and 13.4 nM under setting [4].

“CGAUGUUAUGCAGGAUAUCUCUCUUGAUUGAGGAGAGAAGGGCAUAGGGAGACAUACGCCUUAUUACAUGAGGAUCACCCAUGU”: the “apparent Kd” value under setting [1] stood at 9.47 nM and the “apparent Kd” value under setting [2] came out at 7.85 nM.

Consider “CGCUAUUAUGUAGGAUAUACAUUUUUUAUGUAUGUAGAAGGACAUGAGGAUCACCCAUGUAAAUUAAUUUUAAUUAUCUUAGCG”, for which the “apparent Kd” value was found to be 16.4 nM under setting [1] and 13.3 nM under setting [2].

Turning to “GCGUGUAAUGUAGGAUAUGACACAGGAAACUGGUCAGAAGGACAUGAGGAUCACCCAUGUAAAAUGUUCAAGAAUAACACAUGC”, the “apparent Kd” value is, setting by setting: under setting [1], 22.9 nM; under setting [2], 37.8 nM.

Turning to “CUUUUGUGAGGAUAUUAGUAGUAAACAAACAAAAUUAUUACUGAGAAGGCACAUGAGGAUCACCCAUGUUCCUC”, the “apparent Kd” value reads like this: under setting [1], 39.7 nM; under setting [2], 637 nM.

In the case of “CAGCAAAGGUAGAAGGCAGUACUGAUACAGUACUGAGGAUAUACAUGAGGAUCACCCAUGUAAAAAAGCUGGAAAUAAAUAAAA”, the “apparent Kd” value under setting [1] came out at 7.39 nM and the “apparent Kd” value under setting [2] was found to be 10 nM.

Take “GGUUAAUGCAAGGAUAUGCUAUUAUUUUAUUUUGCAGAAGGUGCAACAUGAGGAUCACCCAUGUUGGAGGGUUU”: the “apparent Kd” value by setting is: under setting [1], 19.8 nM; under setting [2], 26.1 nM.

With “AAAUAACCUAGCAAAAUUUCCUCACAUGAGGAUCACCCAUGUAGAAGGCUGUCCUAAAAUAGGACAGAGGAUAUACAUGCUAGG”, the “apparent Kd” value was found to be 10.6 nM under setting [1] and 171 nM under setting [2].

Regarding “UUUGGGUGGCUGGAGGAUAUUCGAGUGGUAACAUGAGGAUCACCCAUGUGUCGCGCGGUACACGAGGAGAAGGCUGGCGGCCGUU”, the “apparent Kd” value reads like this: under setting [3], 56.5 nM; under setting [4], 18.9 nM.

As for “GGCGUGUUAGGAUAUCGCGGCGGCGGCGUUUGUUGUUGUUGUGAGAAGGAACAUGAGGAUCACCCAUGUAUGCC”, the “apparent Kd” value by setting is: under setting [1], 34.8 nM; under setting [2], 55 nM.

For “CAGCAAUGUAAGAAGGCUGCUCCGAUUAGGAGCAGAGGAUAUUACAUGAGGAUCACCCAUGUAUAAAAUAAUAGCUGAAAUAAU”, the “apparent Kd” value under setting [1] is 6.37 nM and the “apparent Kd” value under setting [2] was determined as 7.69 nM.

With “UUGGACGUCGUAGGAUAUGUAGGAUAUUCCUACAUGAGGAUCACCCAUGUUGACAUGGAAGAAGGACAGAACGACGAUGUCCAU”, the “apparent Kd” value under setting [3] was 172 nM and the “apparent Kd” value under setting [4] stood at 6.07 nM.

Consider “GUAGCAUACGGAGGAUAUUCAUACCGGAAACGGACAUGAGGAUCACCCAUGUGGCGAAAGCCUUGGGAGAAGGCCGUAUGCUAC”, for which the “apparent Kd” value under setting [3] is 671 nM and the “apparent Kd” value under setting [4] worked out at 21.9 nM.
